# Calls of active or inactive are those of the source. No cut-off for these calls is given here.
# How the values were obtained:
# [1] = system: Hep 3B2; test: Anti-proliferative activity against human Hep3B cells assessed as reduction in cell viability at7 nM incubated for 24 hrs by Fluoro Fire-Blue ProViaTox assay; assay type: functional, cell-based; conditions: dose 7.0 nM
# [2] = system: Hep 3B2; test: Anti-proliferative activity against human Hep3B cells assessed as reduction in cell viability at 1 uM incubated for 24 hrs by Fluoro Fire-Blue ProViaTox assay; assay type: functional, cell-based
# [3] = system: Hep 3B2; test: Anti-proliferative activity against human Hep3B cells assessed as reduction in cell viability at 20 uM incubated for 24 hrs by Fluoro Fire-Blue ProViaTox assay; assay type: functional, cell-based
# [4] = system: Hep 3B2; test: Downregulation of HDAC2 expression in human Hep3B cells at 50 nM incubated for 24 hrs by qRT-PCR analysis; assay type: functional, cell-based
# [5] = system: Hep 3B2; test: Antiinflammatory activity against human Hep3B cells assessed as reduction in nuclear protein expression level of p65 […] at 50 nM incubated for 24 hrs by […] analysis; assay type: functional, cell-based
# In short: (§1)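 Hep3B treated 24 h with 17-AAG 50 nM, alone, with 30% SGBS conditioned medium, or with resminostat 80 nM. p65 RNA measured by RT-PCR. Nuclear p65 protein measured by transcription-factor ELISA: nuclear extract bound to NFκB consensus-duplex plate for 1 h at room temperature, then anti-p65 and HRP secondary antibodies, then chemiluminescence read. n = 3.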
# [6] = system: Hep 3B2; test: Antiinflammatory activity against human Hep3B cells assessed as reduction in resminostat-induced p65 RNA expression level at 50 nM incubated for 24 hrs by qRT-PCR analysis relative to control; assay type: functional; parameters: scale not given: the % may be the effect or the level left; in short: as §1
# [7] = system: Hep 3B2; test: Antiinflammatory activity against human Hep3B cells assessed as reduction in nuclear protein expression level of p65 […] at 50 nM incubated for 24 hrs in presence of SGBS CM by […] analysis; assay type: functional, cell-based; in short: as §1
# [8] = system: Hep 3B2; test: Antiinflammatory activity against human Hep3B cells assessed as reduction in p65 RNA expression level at 50 nM incubated for 24 hrs in presence of SGBS CM by qRT-PCR analysis; assay type: functional, cell-based; in short: as §1
# [9] = system: Hep 3B2; test: Anti-proliferative activity against human Hep3B cells assessed as reduction in cell viability at 50 nM measured after 24 hrs by Fluoro Fire-Blue ProViaTox assay; assay type: functional, cell-based
# [10] = system: Hep 3B2; test: Downregulation of HDAC1 expression in human Hep3B cells at 50 nM incubated for 24 hrs by qRT-PCR analysis; assay type: functional, cell-based
smiles,measurement,setting,value
CCCc1cc(C)[nH]c(=O)c1CNC(=O)c1cc(-c2ccnc(N3CCN(C)CC3)c2)cc2c1cnn2C(C)C,Activity,[1],Active
COc1cccc2c1C(=O)c1c(O)c3c(c(O)c1C2=O)C[C@@](O)(C(=O)CO)C[C@@H]3O[C@H]1C[C@H](N)[C@H](O)[C@H](C)O1,Activity,[2],Active
Nc1nccc2c1ncn2[C@@H]1C=C(CO)[C@@H](O)[C@H]1O,Activity,[3],Active
C=CCNC1=C2C[C@@H](C)C[C@H](OC)[C@H](O)[C@@H](C)/C=C(\C)[C@H](OC(N)=O)[C@@H](OC)/C=C\C=C(/C)C(=O)NC(=CC1=O)C2=O [TANESPIMYCIN],Activity,[4],Active
same,Activity,[5],Active
same,Activity,[6],100%
same,Activity,[7],Active
same,Activity,[8],Active
same,Activity,[9],Active
same,Activity,[10],Active

# From ChEMBL document CHEMBL5674881, “The therapeutic properties of resminostat for hepatocellular carcinoma” (2018)
